Data on 25 compounds can be found in ChEMBL document CHEMBL1137684, “Examination of growth inhibitory properties of synthetic chalcones for which antibacterial activity was predicted” (2009).

Values after ≈ are worked out from the molar mass of the structure shown. Active and inactive are the calls of the source.

For one experiment, the system named is Staphylococcus aureus. The experiment can be described thus: Antibacterial activity against Staphylococcus aureus Rosenbach 209 after 24 hrs by serial dilution method. Format: functional. The note with it: Rosenbach 209, 24 h. An outline of the steps: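 Serial dilution of each chalcone in meat-peptone broth in tubes. Each tube was inoculated with bacterial suspension at 10⁵ cells/ml and incubated at 37 °C for 24 h. MIC was the lowest dilution with no visible growth compared with inoculated drug-free broth.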
`O=C(/C=C/c1ccc(Cl)cc1)c1ccc(Cl)cc1` [4',4-DICHLOROCHALCONE] returned an MIC of 500 µg/mL (≈ 1800 µM).
The same measure, in the same setting: the result for `COc1cc(C(=O)/C=C/c2ccc([N+](=O)[O-])cc2)cc(OC)c1OC` reads 62.5 µg/mL (≈ 182 µM).
As to `O=C(/C=C/c1cc([N+](=O)[O-])ccc1O)c1ccc(Cl)cc1`, it took 500 µg/mL (≈ 1650 µM) to inhibit growth (MIC).
Still for that read-out and setting: the result for `O=C(/C=C/c1ccc(O)cc1)c1ccccc1` [4-HYDROXYCHALCONE] reads 125 µg/mL (≈ 557 µM); that for `COc1cccc(/C=C/C(=O)c2ccccc2)c1O`, 125 µg/mL (≈ 492 µM).
`O=C(/C=C/c1ccc(Cl)cc1)c1ccccc1` [4-CHLORO CHALCONE] came in with a minimum inhibitory concentration (MIC) of 500 µg/mL (≈ 2060 µM). Compared with the last compound, the MIC is about 4-fold higher.
For `COc1cc(/C=C/C(=O)c2ccccc2)ccc1O`, the MIC was 500 µg/mL (≈ 1970 µM).
Regarding `COc1cc(/C=C/C(=O)c2ccc(Cl)cc2)cc(OC)c1O`, the MIC came out at 500 µg/mL (≈ 1570 µM).
Compound `COc1ccc(/C=C/C(=O)c2cc(OC)c(OC)c(OC)c2)cc1` yielded an MIC of 500 µg/mL (≈ 1520 µM).
For `O=C(/C=C/C=C/c1ccccc1)c1ccc(Cl)cc1`, the lowest concentration to inhibit growth (MIC) was 500 µg/mL (≈ 1860 µM).
`COc1ccc(/C=C/C(=O)c2ccccc2)cc1O` displayed a minimal inhibitory concentration (MIC) of 250 µg/mL (≈ 983 µM).
Consider `O=C(/C=C/c1ccc([N+](=O)[O-])cc1)c1ccc(Cl)cc1`, for which it took 250 µg/mL (≈ 869 µM) to inhibit growth (MIC).
The compound `COc1cc(C(=O)/C=C/c2ccc(O)cc2)cc(OC)c1OC` yielded an MIC of 500 µg/mL (≈ 1590 µM).
The compound `O=C(/C=C/c1cccc(O)c1)c1ccc(Cl)cc1` displayed an MIC of 125 µg/mL (≈ 483 µM).
Turning to `O=C(/C=C/c1ccc(O)cc1)c1ccc(Cl)cc1`, the MIC stood at 125 µg/mL (≈ 483 µM).
Compound `COc1cc(C(=O)/C=C/C=C/c2ccccc2)cc(OC)c1OC` came in with an MIC of 500 µg/mL (≈ 1540 µM).
Consider `N#Cc1ccc(/C=C/C(=O)c2ccc(Cl)cc2)cc1`, for which inhibition of growth (MIC) required 250 µg/mL (≈ 934 µM). Compared with the last compound, the MIC is about 2-fold lower.
Compound `N#Cc1ccc(/C=C/C(=O)c2ccccc2)cc1` had an MIC of 500 µg/mL (≈ 2140 µM).
Turning to `COc1cc(/C=C/C(=O)c2ccc(Cl)cc2)ccc1O`, the MIC came to 250 µg/mL (≈ 866 µM).
The compound `COc1cc(C(=O)/C=C/c2ccccc2O)cc(OC)c1OC` yielded an MIC of 500 µg/mL (≈ 1590 µM). This MIC is about 2-fold higher than that of the compound before.
Consider `COc1cc(/C=C/C(=O)/C=C/c2cc(OC)c(OC)c(OC)c2)cc(OC)c1OC`, for which the MIC stood at 250 µg/mL (≈ 603 µM). This MIC is about 2-fold lower than that of the compound before.
The compound `COc1ccc(/C=C/C(=O)c2ccc(Cl)cc2)cc1` gave an MIC of 500 µg/mL (≈ 1830 µM).
`COc1ccc(/C=C/C(=O)c2ccc(Cl)cc2)cc1O` had an MIC of 62.5 µg/mL (≈ 216 µM).
`O=C(/C=C/c1cccc(O)c1)c1ccccc1` [3-HYDROXY CHALCONE] returned an MIC of 250 µg/mL (≈ 1110 µM).
In turn, `COc1cc(C(=O)/C=C/c2ccccc2)cc(OC)c1OC` had an MIC of 250 µg/mL (≈ 838 µM).

The next experiment deals with Escherichia coli. In words: Antibacterial activity against Escherichia coli WF+. Format: functional, organism-based.
Details: not given
With `O=C(/C=C/c1ccc(Cl)cc1)c1ccc(Cl)cc1` [4',4-DICHLOROCHALCONE], the outcome was inactive.
`COc1cc(C(=O)/C=C/c2ccc([N+](=O)[O-])cc2)cc(OC)c1OC`: the result was inactive.
`O=C(/C=C/c1cc([N+](=O)[O-])ccc1O)c1ccc(Cl)cc1`: the result was inactive.
Consider `O=C(/C=C/c1ccc(O)cc1)c1ccccc1` [4-HYDROXYCHALCONE], for which the outcome was inactive.
Consider `COc1cccc(/C=C/C(=O)c2ccccc2)c1O`, for which the outcome was inactive.
Turning to `O=C(/C=C/c1ccc(Cl)cc1)c1ccccc1` [4-CHLORO CHALCONE], the result was inactive.
For the compound `COc1cc(/C=C/C(=O)c2ccccc2)ccc1O`, the outcome was inactive.
Take `COc1cc(/C=C/C(=O)c2ccc(Cl)cc2)cc(OC)c1O`: the result was inactive.
For `COc1ccc(/C=C/C(=O)c2cc(OC)c(OC)c(OC)c2)cc1`, the result was inactive.
As to `O=C(/C=C/C=C/c1ccccc1)c1ccc(Cl)cc1`, the result was inactive.
Consider `COc1ccc(/C=C/C(=O)c2ccccc2)cc1O`, for which the outcome was inactive.
As for `O=C(/C=C/c1ccc([N+](=O)[O-])cc1)c1ccc(Cl)cc1`, the outcome was inactive.
With `COc1cc(C(=O)/C=C/c2ccc(O)cc2)cc(OC)c1OC`, the outcome was inactive.
Consider `O=C(/C=C/c1cccc(O)c1)c1ccc(Cl)cc1`, for which the outcome was inactive.
For the compound `O=C(/C=C/c1ccc(O)cc1)c1ccc(Cl)cc1`, the outcome was inactive.
Still for that read-out and setting: the result for `COc1cc(C(=O)/C=C/C=C/c2ccccc2)cc(OC)c1OC` reads “inactive”.
On the same count and under the same terms, the result for `N#Cc1ccc(/C=C/C(=O)c2ccc(Cl)cc2)cc1` reads “inactive”; that for `N#Cc1ccc(/C=C/C(=O)c2ccccc2)cc1`, “inactive”; that for `COc1cc(/C=C/C(=O)c2ccc(Cl)cc2)ccc1O`, “inactive”.
Consider `COc1cc(C(=O)/C=C/c2ccccc2O)cc(OC)c1OC`, for which the result was inactive.
`COc1cc(/C=C/C(=O)/C=C/c2cc(OC)c(OC)c(OC)c2)cc(OC)c1OC`: the outcome was inactive.
For the compound `COc1ccc(/C=C/C(=O)c2ccc(Cl)cc2)cc1`, the result was inactive.
As for `COc1ccc(/C=C/C(=O)c2ccc(Cl)cc2)cc1O`, the result was inactive.
Consider `O=C(/C=C/c1cccc(O)c1)c1ccccc1` [3-HYDROXY CHALCONE], for which the result was inactive.
For the compound `COc1cc(C(=O)/C=C/c2ccccc2)cc(OC)c1OC`, the outcome was inactive.

The test system of a further experiment is Staphylococcus aureus. In words: Antibacterial activity against Staphylococcus aureus Rosenbach 209 after 48 hrs by agar well diffusion method. Format: functional.
Details: not given
An outline of the steps:
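Agar-well diffusion on meat-peptone agar. Read-out was the diameter of the inhibition zone, with ≥15 mm taken as active. Pure solvent served as the control.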
In the case of `O=C(/C=C/c1ccc(Cl)cc1)c1ccc(Cl)cc1` [4',4-DICHLOROCHALCONE], the “diameter of the inhibition zone (DIZ)” value amounted to 0 mm.
Turning to `COc1cc(C(=O)/C=C/c2ccc([N+](=O)[O-])cc2)cc(OC)c1OC`, the “diameter of the inhibition zone (DIZ)” value was found to be 0 mm.
Regarding `O=C(/C=C/c1cc([N+](=O)[O-])ccc1O)c1ccc(Cl)cc1`, the “diameter of the inhibition zone (DIZ)” value was found to be 0 mm.
On the same count and under the same terms, in the case of `O=C(/C=C/c1ccc(O)cc1)c1ccccc1` [4-HYDROXYCHALCONE] it was 19 mm.
Consider `COc1cccc(/C=C/C(=O)c2ccccc2)c1O`, for which the “diameter of the inhibition zone (DIZ)” value is reported as 19 mm.
The same measure, in the same setting: the result for `O=C(/C=C/c1ccc(Cl)cc1)c1ccccc1` [4-CHLORO CHALCONE] reads 0 mm.
As to `COc1cc(/C=C/C(=O)c2ccccc2)ccc1O`, the “diameter of the inhibition zone (DIZ)” value is recorded as 0 mm.
In the case of `COc1cc(/C=C/C(=O)c2ccc(Cl)cc2)cc(OC)c1O`, the “diameter of the inhibition zone (DIZ)” value is given as 19 mm.
As to `COc1ccc(/C=C/C(=O)c2cc(OC)c(OC)c(OC)c2)cc1`, the “diameter of the inhibition zone (DIZ)” value was determined as 0 mm.
For `O=C(/C=C/C=C/c1ccccc1)c1ccc(Cl)cc1`, the “diameter of the inhibition zone (DIZ)” value is on record as 0 mm.
On the same count and under the same terms, in the case of `COc1ccc(/C=C/C(=O)c2ccccc2)cc1O` it was 0 mm; in that of `O=C(/C=C/c1ccc([N+](=O)[O-])cc1)c1ccc(Cl)cc1`, 17 mm; in that of `COc1cc(C(=O)/C=C/c2ccc(O)cc2)cc(OC)c1OC`, 0 mm.
For `O=C(/C=C/c1cccc(O)c1)c1ccc(Cl)cc1`, the “diameter of the inhibition zone (DIZ)” value is 25 mm.
On to `O=C(/C=C/c1ccc(O)cc1)c1ccc(Cl)cc1`, for which the “diameter of the inhibition zone (DIZ)” value turned out to be 31 mm.
For `COc1cc(C(=O)/C=C/C=C/c2ccccc2)cc(OC)c1OC`, the “diameter of the inhibition zone (DIZ)” value came to 19 mm.
Still for that read-out and setting: the result for `N#Cc1ccc(/C=C/C(=O)c2ccc(Cl)cc2)cc1` reads 21 mm; that for `N#Cc1ccc(/C=C/C(=O)c2ccccc2)cc1`, 16 mm; that for `COc1cc(/C=C/C(=O)c2ccc(Cl)cc2)ccc1O`, 21 mm.
Still for that read-out and setting: the result for `COc1cc(C(=O)/C=C/c2ccccc2O)cc(OC)c1OC` reads 0 mm.
Consider `COc1cc(/C=C/C(=O)/C=C/c2cc(OC)c(OC)c(OC)c2)cc(OC)c1OC`, for which the “diameter of the inhibition zone (DIZ)” value worked out at 0 mm.
Consider `COc1ccc(/C=C/C(=O)c2ccc(Cl)cc2)cc1`, for which the “diameter of the inhibition zone (DIZ)” value is 0 mm.
Same read-out and setting: in the case of `COc1ccc(/C=C/C(=O)c2ccc(Cl)cc2)cc1O` it was 0 mm; in that of `O=C(/C=C/c1cccc(O)c1)c1ccccc1` [3-HYDROXY CHALCONE], 20 mm.
For the compound `COc1cc(C(=O)/C=C/c2ccccc2)cc(OC)c1OC`, the “diameter of the inhibition zone (DIZ)” value came to 0 mm.

One may read the MIC as the smallest concentration in the dilution series that meets the test's criterion for growth inhibition. High values mean a need for much substance, low ones inhibition by little substance.
